# Compound activity: PubChem, several laboratories
# STAT3 blocker: IL-6 driven STAT3 reporter inhibitors, primary screen, U3A cells, luciferase, luminescence, MLSCN library. IL-6 STAT3-luciferase reporter; host cell line lacks STAT1. inhibition, % at 5.5 µM. 190,000 compounds, 0.89% hits. AID 862, 2007;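 active = inhibition above the mean inhibition across all screened compounds plus 3 SD, cut at about 44% in these data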;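 note: 0% = DMSO only wells and 100% = 100 µM nifuroxazide control wells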
# PPC-1+TRAIL kill: compounds killing PPC-1 cancer cells with TRAIL present, primary screen, TRAIL potentiator project, ATPLite luminescence, uHTS | PPC-1 cells + TRAIL, ATPLite viability luminescence | 220,000 compounds, 0.41% hits | AID 1443, 2008 | cell killing (% activity), % at 4 µM or 5 µM;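 active = cell killing above 50% in the first pass at 4 µM, then a duplicate retest at 5 µM averaging 50% or more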;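 note: plate controls were cells with TRAIL plus DMSO for no effect and medium-only wells lacking cells for full effect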
# TRAIL sens C8: viability loss with TRAIL in NB7+C8 cells, primary screen, TRAIL sensitizer project, cell-based, ATPlite luminescence | inhibition (viability loss, TRAIL sensitization), % at 10 µM | 360,000 compounds, 1% hits | AID 624354, 2012;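 active = compounds causing at least 50% loss of cell viability in the single-dose screen, relative to plate controls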
# HSP90 inh: HSP90 inhibitors, primary screen, cell lysate, luminescence. Heat shock protein HSP 90 (rabbit reticulocyte lysate; luciferase refolding). Rabbit reticulocyte lysate, luciferase refolding luminescence, 3 h. inhibition, % at 5.6 µM. 290,000 compounds, 0.91% hits;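 active = inhibition above the screen-wide mean plus 3 SD, computed separately per campaign, cut at about 16% in these data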;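 note: 0% = DMSO wells and 100% = 60 µM geldanamycin wells; inhibitors lower the luminescence because luciferase stays unfolded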
# STAT3 act-1: IL-6 driven STAT3 reporter potentiators, primary screen, U3A cells, luciferase, luminescence, MLSCN library | AID 871, 2007 | IL-6 STAT3-luciferase reporter; 100% = signal with IL-6 EC80 alone | activation (% of control), % at 5.6 µM | 190,000 compounds, 0.91% hits;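 active = activation above the screen-wide mean of compound activation plus 3 SD, cut at about 130% in these data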;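 note: 0% = background luminescence of wells with medium and substrate only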
#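 Test system: Human STAT1-deficient U3A cells with stable STAT3-luciferase reporter | Also added: Interleukin-6, 33 ng/mL | Timing: Compound pre-incubation 1 h before IL-6, then 6 h stimulation at 37 °C | Technique: Luciferase reporter luminescence | Read-out: Percent of IL-6-only median luminescence | Benchmarks: IL-6-only wells as 100% reference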
# STAT1 inh: STAT1 signaling inhibitors, primary screen, cell-based, HTS, luciferase reporter; NIH 3T3 STAT1-luciferase reporter, IFN-gamma, luminescence; inhibition, % at 5.5 µM; 200,000 compounds, 0.35% hits; AID 920, 2007;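 active = inhibition above a set limit, the mean inhibition across all tested compounds plus 3 SD, cut at about 34% in these data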;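 note: 0% = IFN-gamma with DMSO and 100% = IFN-gamma with 300 µM nifuroxazide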
# STAT3 act-2: STAT3 reporter potentiators, retest of hits, confirmation, U3A cells, luciferase, luminescence. shares compounds with STAT3 act-1. IL-6 potentiation; U3A cells lack STAT1; 100 means same as IL-6 alone. potentiation (% of control), % at 5.7 µM. 1,200 compounds, 64% hits. AID 1267, 2008;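 active = percent activation of the STAT3 luciferase reporter above a set limit taken from the earlier primary screen, cut at about 130% in these data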;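 note: 0% = background signal of medium plus substrate and 100% = median of IL-6 with DMSO wells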
# NFkB act 2: NF-kB reporter activators in human cells, counter-screen for STAT3 activator project; shares compounds with STAT3 act-1; NF-kappaB reporter activation; activation (% of control), % at 5.7 µM; 1,200 compounds, 11% hits; in the data active = activation above about 120%;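 note: reporter induced by TNF-alpha stimulation; 100% = median of stimulated DMSO wells and 0% = no signal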
# STAT1 act STAT3c: STAT1 reporter activators, IFN-gamma induced, counter-screen for STAT3 activator project, cell-based, NIH 3T3, luciferase luminescence. NIH 3T3 STAT1-luciferase reporter. activation (% of control), % at 5.7 µM. AID 1318, 2008. shares compounds with STAT3 act-1. 1,200 compounds, 13% hits;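 active = activation above the solvent-only control well mean plus 3 SD, set per screening run, cut at about 120% in these data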;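 note: 100% = IFN-gamma with DMSO median signal so 100% means no change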
# * = called active by the depositor; nt = no result given. Hits are enriched below; roughly 2.3% of the tested compounds scored in any of these assays.
SMILES,STAT3 blocker,PPC-1+TRAIL kill,TRAIL sens C8,HSP90 inh,STAT3 act-1,STAT1 inh,STAT3 act-2,NFkB act 2,STAT1 act STAT3c
O=C(NCCCNC(=O)c1ccccn1)c1ccccn1,5,-5,6,4,101,5,nt,nt,nt
Cc1cc(Br)ccc1-n1[nH]c(C)c(C=Nc2cccc3nsnc23)c1=O,-45,11,-17,2,138*,-10,133*,101,99
S=c1nc(C2COc3ccccc3O2)[nH][nH]1 (centres undefined),8,-6,2,2,98,2,nt,nt,nt
CC(C)C1N=C(c2ccc3c(c2)OCO3)CC(c2ccccc2O)N1 (centres undefined),-37,2,-4,0,138*,12,126,108,90
Cc1cccc(Nc2nc(-c3ccncc3)cs2)c1,-1,-41,8,-5,112,-34,nt,nt,nt
CCOc1ccccc1C(=O)Nn1c(C2CCC2)nc2ccccc2c1=O,-70,4,16,2,162*,-3,158*,98,99
O=C1COc2ccccc2CN1,0,22,7,3,103,3,nt,nt,nt
CCOC(=O)CSc1ccc2ccccc2n1,18,11,5,4,88,-3,nt,nt,nt
CCCCn1c(/C=N/Nc2nc3ccccc3[nH]2)nc2ccccc21,-11,0,27,-2,105,-13,nt,nt,nt
CCN(CCC(=O)Nc1cc(OC)cc(OC)c1)Cc1ccccc1,6,3,5,3,98,-7,nt,nt,nt
COc1ccccc1-c1nc(N)n[nH]1,-44,13,-3,2,146*,-5,125,101,100
COc1ccc(Cl)cc1-c1nc(-c2ccc(Br)o2)no1,-86,15,21,1,174*,-3,160*,114,117
CC12CN3CC(C)(CN(C1)C3c1ccc(Cl)cc1)C2 (centres undefined),nt,12,-3,-2,nt,nt,nt,nt,nt
Oc1ccccc1-c1nc(N2CCN(Cc3ccccc3)CC2)c2ccccc2n1,-52,-2,9,3,146*,2,141*,104,101
CCCCc1cc(=O)oc2cc(OCC(=O)NCC3CCC(C(=O)O)CC3)ccc12 (centres undefined),nt,nt,-4,0,nt,nt,nt,nt,nt
COc1ccc(NC(=O)c2cc(-c3ccccc3Cl)on2)cc1OC,nt,nt,-2,1,nt,nt,nt,nt,nt
COc1ccccc1-c1cc(C(=O)N/N=C/c2cccs2)c2ccccc2n1,-49,-18,10,0,139*,0,138*,105,97
CCC(=O)Oc1oc(-c2ccccc2)nc1C=Nc1ccccc1OC,-50,4,-3,3,144*,-1,129,115,99
C/C(O)=C(\N=Nc1cc(C)ccc1O)C(N)=O,-46,-1,1,-1,143*,5,175*,129*,136*
C=C(C(=O)c1ccccc1)C(C)CC(=O)c1ccccc1 (centres undefined),-2,2,2,1,101,3,nt,nt,nt
Cc1cccc2sc(NC(=O)CSc3nc4ccccc4o3)nc12,-44,24,-8,4,136*,9,115,102,94
CCc1ccccc1Nc1nc(N)nc(COC(=O)c2cccn2C)n1,-44,13,13,3,147*,-9,150*,110,125*
COc1ccc(NC(=O)COC(=O)/C=C/c2ccccc2[N+](=O)[O-])cc1,-11,16,3,0,112,0,nt,nt,nt
COc1ccccc1C(=O)NNC(=O)c1cc2ccccc2cc1O,nt,nt,21,nt,nt,nt,nt,nt,nt
Cn1nc(-c2ccc(Cl)cc2)c2cc(C(=O)N3CCN(C(=O)c4ccco4)CC3)sc21,-56,34,11,-1,150*,12,129,99,89
SMILES,STAT3 blocker,PPC-1+TRAIL kill,TRAIL sens C8,HSP90 inh,STAT3 act-1,STAT1 inh,STAT3 act-2,NFkB act 2,STAT1 act STAT3c
CC1CCCC(C)N1C(=O)Cn1cc(/C=C2/C(=O)Nc3ccccc32)c2ccccc21 (centres undefined),-70,21,-1,2,158*,-4,151*,99,103
Fc1ccc(-n2c(=S)[nH]c3cccnc32)cc1,nt,nt,-11,-2,nt,nt,nt,nt,nt
c1ccc(-c2cnnc(-c3ccccn3)n2)cc1,nt,nt,3,nt,nt,nt,nt,nt,nt
COc1cc(NC(=O)c2cc(C(C)C)on2)c(OC)cc1Cl,-69,0,10,-1,168*,0,152*,97,104
CC(=O)Nc1ccc(-c2cn3cc(C)ccc3n2)cc1,38,40,45,4,69,-34,nt,nt,nt
O=C(Nc1ccccc1N1CCN(C(=O)c2ccc(Cl)cc2)CC1)c1cc2ccccc2o1,-48,16,5,-1,147*,2,123,98,105
CSc1cccc(NC(=O)C(=O)NCc2ccccc2)c1,nt,6,6,-5,nt,nt,nt,nt,nt
O=C1OCC2=C1C(c1ccc(F)cc1)c1cc3c(cc1N2)OCO3 (centres undefined),-36,-14,-9,0,136*,0,108,153*,106
Cn1c(=O)c(C(=O)Nc2ccccn2)c(O)c2ccccc21,-44,36,62*,-1,139*,-23,178*,115,181*
Nc1nc(N2CCOCC2)nc2ccccc12,0,9,3,9,102,5,nt,nt,nt
COc1ccc(S(=O)(=O)Nc2c(C(=O)O)[nH]c3ccccc23)cc1OC,-42,18,-8,-3,141*,-1,165*,110,100
O=C(N/N=C\c1ccc2c(c1)OCO2)c1ccco1,-7,16,48,4,102,-51,nt,nt,nt
Nn1c(=O)[nH]c2c([nH]c3ccccc32)c1=O,-45,-3,-1,-5,147*,18,152*,102,90
